Reference: ChEMBL document CHEMBL2417367 (Bioorg Med Chem, 2013)

Tests used:
HT-29 = assay: cells; details: Homo sapiens, HT-29, 72 h
MDA-MB-231 = assay: Cytotoxicity against human MDA-MB-231 cells after 72 hrs by MTT assay; format: functional, cell-based; details: MDA-MB-231, 72 h
Method in brief: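 Cells were grown in MEM with 10% FBS. About 4×10^3 cells per well were seeded and incubated 24 h at 37 °C in 5% CO2. Compounds were then added at set final concentrations for 72 h. MTT (final 5 µg/mL) was added for 4 h at 37 °C, and formazan was dissolved in DMSO and read at 492 nm against a 630 nm reference. Each line was tested three times; IC50 is mean ± SD.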

MKN-45 = assay: cells; details: Homo sapiens, MKN-45, 72 h
A549 = assay: Cytotoxicity against human A549 cells after 72 hrs by MTT assay; format: functional, cell-based; details: A549, 72 h
cells = details: Homo sapiens, U-87 MG, 72 h
NCI-H460 = assay: cells; details: Homo sapiens, NCI-H460, 72 h
SMMC-7721 = assay: cells; details: Homo sapiens, SMMC-7721, 72 h

SMILES	IC50 (HT-29)	IC50 (MDA-MB-231)	IC50 (MKN-45)	IC50 (A549)	IC50 (cells)	IC50 (NCI-H460)	IC50 (SMMC-7721)
COc1ccc(OC)c(/C=N/NC(=O)Nc2ccc(Oc3ccnc4cc(OCCCN5CCCCC5)c(OC)cc34)c(F)c2)c1	590 nM	1500 nM	860 nM	860 nM	–	–	–
COc1cccc(/C=N/NC(=O)Nc2ccc(Oc3ccnc4cc(OCCCN5CCCCC5)c(OC)cc34)c(F)c2)c1	330 nM	1200 nM	730 nM	340 nM	–	–	–
COc1cc2c(Oc3ccc(NC(=O)N/N=C/c4ccc([N+](=O)[O-])cc4)cc3F)ccnc2cc1OCCCN1CCCCC1	370 nM	1400 nM	890 nM	820 nM	–	–	–
COc1cc2c(Oc3ccc(NC(=S)N/N=C/c4ccco4)cc3F)ccnc2cc1OCCCN1CCCCC1	400 nM	1100 nM	880 nM	470 nM	–	–	–
COc1cc2c(Oc3ccc(NC(=O)N/N=C/c4ccccc4)cc3F)ccnc2cc1OCCCN1CCOCC1	200 nM	2100 nM	670 nM	350 nM	–	–	–
COc1cc2c(Oc3ccc(NC(=O)N/N=C(\C)c4ccccc4)cc3F)ccnc2cc1OCCCN1CCCCC1	200 nM	960 nM	640 nM	160 nM	–	–	–
COc1cc2c(Oc3ccc(NC(=O)N/N=C/c4ccc(F)cc4)cc3F)ccnc2cc1OCCCN1CCC(C)CC1	83 nM	930 nM	610 nM	110 nM	–	–	–
COc1cc2c(Oc3ccc(NC(=O)N/N=C/c4ccc(OC(F)(F)F)cc4)cc3F)ccnc2cc1OCCCN1CCOCC1	1400 nM	1800 nM	1200 nM	880 nM	–	–	–
COc1cc2c(Oc3ccc(NC(=O)N/N=C/c4cccnc4)cc3F)ccnc2cc1OCCCN1CCCCC1	320 nM	880 nM	790 nM	460 nM	–	–	–
COc1cc2c(Oc3ccc(NC(=O)N/N=C/c4ccco4)cc3F)ccnc2cc1OCCCN1CCCCC1	360 nM	910 nM	710 nM	440 nM	–	–	–
COc1cc2c(Oc3ccc(NC(=O)N/N=C/c4ccc(Cl)cc4)cc3F)ccnc2cc1OCCCN1CCCCC1	98 nM	940 nM	470 nM	220 nM	24 nM	63 nM	410 nM
COc1cc2c(Oc3ccc(NC(=O)N/N=C/c4ccc(F)cc4)cc3F)ccnc2cc1OCCCN1CCCC1	220 nM	1300 nM	590 nM	270 nM	–	–	–
COc1cc2c(Oc3ccc(NC(=O)N/N=C/c4ccc(Cl)cc4)cc3F)ccnc2cc1OCCCN1CCCC1	180 nM	1300 nM	610 nM	410 nM	–	–	–
COc1cc2c(Oc3ccc(NC(=O)N/N=C/c4ccc(F)cc4)cc3F)ccnc2cc1OCCCN1CCCCC1	130 nM	820 nM	490 nM	89 nM	–	69 nM	330 nM
COc1cc2c(Oc3ccc(NC(=O)N/N=C/c4cccc([N+](=O)[O-])c4)cc3F)ccnc2cc1OCCCN1CCCCC1	320 nM	1000 nM	760 nM	750 nM	–	–	–
COc1cc2c(Oc3ccc(NC(=O)N/N=C/c4ccc(F)c(F)c4)cc3F)ccnc2cc1OCCCN1CCCCC1	380 nM	1300 nM	710 nM	270 nM	–	–	–
COc1cc2c(Oc3ccc(NC(=O)N/N=C/c4ccc(Cl)cc4)cc3F)ccnc2cc1OCCCN1CCOCC1	160 nM	1200 nM	640 nM	330 nM	–	–	–
COc1cc2c(Oc3ccc(NC(=S)N/N=C/c4ccccc4[N+](=O)[O-])cc3F)ccnc2cc1OCCCN1CCCCC1	140 nM	830 nM	450 nM	250 nM	–	–	–
COc1cc2c(Oc3ccc(NC(=O)N/N=C/C(C)C)cc3F)ccnc2cc1OCCCN1CCCCC1	1100 nM	2700 nM	2000 nM	1900 nM	–	–	–

SMILES	IC50 (HT-29)	IC50 (MDA-MB-231)	IC50 (MKN-45)	IC50 (A549)	IC50 (cells)	IC50 (NCI-H460)	IC50 (SMMC-7721)
COc1cc2c(Oc3ccc(NC(=O)N/N=C/c4ccccc4)cc3F)ccnc2cc1OCCCN1CCCCC1	180 nM	1000 nM	580 nM	160 nM	–	–	–
COc1cc2c(Oc3ccc(NC(=S)N/N=C/c4ccc(F)cc4F)cc3F)ccnc2cc1OCCCN1CCCCC1	330 nM	950 nM	680 nM	190 nM	–	–	–
COc1cc2c(Oc3ccc(NC(=O)N/N=C/c4c(C)cc(C)cc4C)cc3F)ccnc2cc1OCCCN1CCCCC1	700 nM	1100 nM	650 nM	1900 nM	–	–	–
COc1cc2c(Oc3ccc(NC(=O)N/N=C/c4ccccc4)cc3F)ccnc2cc1OCCCN1CCCC1	440 nM	950 nM	770 nM	420 nM	–	–	–
COc1cc2c(Oc3ccc(NC(=O)N/N=C/c4ccc(F)cc4)cc3F)ccnc2cc1OCCCN1CCOCC1	96 nM	1600 nM	560 nM	200 nM	–	–	–
COc1cc2c(Oc3ccc(NC(=O)N/N=C/c4ccc(C(F)(F)F)cc4)cc3F)ccnc2cc1OCCCN1CCOCC1	1100 nM	1100 nM	780 nM	790 nM	–	–	–
COc1cc2c(Oc3ccc(NC(=O)N/N=C/c4ccccc4)cc3F)ccnc2cc1OCCCN1CCC(C)CC1	240 nM	930 nM	510 nM	300 nM	–	–	–
COc1cc2c(Oc3ccc(NC(=O)N/N=C/c4ccc[nH]4)cc3F)ccnc2cc1OCCCN1CCCCC1	440 nM	1000 nM	930 nM	540 nM	–	–	–
COc1cc2c(Oc3ccc(NC(=O)N/N=C/c4ccc(Cl)cc4)cc3F)ccnc2cc1OCCCN1CCC(C)CC1	140 nM	1200 nM	620 nM	170 nM	–	–	–
COc1cc2c(Oc3ccc(NC(=O)N/N=C/c4ccccc4F)cc3F)ccnc2cc1OCCCN1CCC(C)CC1	180 nM	880 nM	490 nM	220 nM	–	–	–
COc1cc2c(Oc3ccc(NC(=O)NNCc4ccc(F)cc4F)cc3F)ccnc2cc1OCCCN1CCC(C)CC1	660 nM	1300 nM	860 nM	350 nM	–	–	–
COc1cc2c(Oc3ccc(NC(=O)N/N=C/c4ccccc4F)cc3F)ccnc2cc1OCCCN1CCCCC1	220 nM	920 nM	570 nM	130 nM	–	–	–
COc1cc2c(Oc3ccc(NC(=O)N/N=C/c4ccccc4C(F)(F)F)cc3F)ccnc2cc1OCCCN1CCCCC1	160 nM	730 nM	590 nM	130 nM	–	–	–
COc1cc2c(Oc3ccc(NC(=O)N/N=C/c4ccccc4C#N)cc3F)ccnc2cc1OCCCN1CCCCC1	260 nM	610 nM	520 nM	190 nM	–	–	–
COc1cc2c(Oc3ccc(NC(=O)N/N=C/c4ccccc4[N+](=O)[O-])cc3F)ccnc2cc1OCCCN1CCCCC1	150 nM	550 nM	480 nM	190 nM	–	–	–
C=CCc1cccc(/C=N/NC(=O)CN2CCN(Cc3ccccc3)CC2)c1O [PAC-1]	830 nM	4600 nM	820 nM	–	–	–	–
CC/C(=N\NC(=O)Nc1ccc(Oc2ccnc3cc(OCCCN4CCCCC4)c(OC)cc23)c(F)c1)c1ccccc1	330 nM	1100 nM	930 nM	290 nM	–	–	–
COc1cc2c(Oc3ccc(NC(=O)N/N=C/c4ccc(F)cc4F)cc3F)ccnc2cc1OCCCN1CCCCC1	190 nM	850 nM	560 nM	78 nM	18 nM	77 nM	300 nM
